From ChEMBL document CHEMBL5331142, “Novel 1,4-Dihydropyridines as Specific Binders and Activators of SIRT3 Impair Cell Viability and Clonogenicity and Downregulate Hypoxia-Induced Targets in Cancer Cells” (J Med Chem, 2023)
Calls of active or inactive are those of the source. The calls are words filed in the database; no cut-off is given here.

Key:
[1] = target: T1, NAD-dependent protein deacetylase sirtuin-2 (Homo sapiens) (UniProt Q8IXJ6); test: Activation of N-terminal his-tagged human SIRT2 (43 to 356 residues) expressed in Escherichia coli at 10 uM using p53-acK381 as substrate in presence of NAD+ by NADH oxidation-coupled enzymatic assay
T1 sequence (whole entry): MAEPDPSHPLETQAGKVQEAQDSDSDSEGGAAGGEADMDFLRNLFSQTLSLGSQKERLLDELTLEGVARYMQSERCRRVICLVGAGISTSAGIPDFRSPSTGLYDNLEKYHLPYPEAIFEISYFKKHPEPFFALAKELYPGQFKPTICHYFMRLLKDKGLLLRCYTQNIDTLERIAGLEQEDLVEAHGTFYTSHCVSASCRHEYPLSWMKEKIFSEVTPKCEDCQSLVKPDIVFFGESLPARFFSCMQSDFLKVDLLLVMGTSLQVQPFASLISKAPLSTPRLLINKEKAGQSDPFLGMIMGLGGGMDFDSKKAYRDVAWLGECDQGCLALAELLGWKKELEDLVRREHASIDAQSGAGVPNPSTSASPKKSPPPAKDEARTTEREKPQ

[2] = system: CAL-62; test: Anticancer activity against human CAL-62 cells assessed as reduction in cell viability at 50 uM incubated for 24 to 48 hrs under hypoxia condition by trypan blue exclusion assay; type: functional, cell-based; conditions: time 24-48 hrs, TDE = time-dependent effect
Outline: (§1)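 CAL-62 cells in RPMI 1640 with 10% FBS, treated with 50 μM compound (DMSO) for 24 and 48 h. Hypoxia induced with 200 μM CoCl2, kept in the medium during treatment. Viable cells counted by 0.4% trypan blue staining on a hemocytometer.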

[3] = system: CAL-62; test: Inhibition of clonogenicity in human CAL-62 cells incubated for 48 hrs under hypoxia condition by crystal violet staining based assay; type: functional, cell-based; conditions: CAL-62, 48 h
Outline: (§2)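 Dose range 1–50 μM for 48 h under CoCl2 (200 μM) hypoxia. 500 surviving cells replated and grown about 7 days (CAL-62) or 10 days (MDA-MB-231). Crystal violet colony counts used to derive IC50/EC50. Three independent experiments.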

[4] = system: MDA-MB-231; test: Downregulation of COL1A2 gene expression in human MDA-MB-231 cells at 50 uM incubated for 48 hrs by qRT-PCR analysis; type: functional, cell-based
Outline: (§3)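 MDA-MB-231 cells treated with 50 μM compound for 48 h under normoxia, DMSO vehicle control. qRT-PCR quantified by the 2(−ΔCt) method as fold of control, mean ± SEM. Three independent experiments.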

[5] = target: T2, NAD-dependent protein deacetylase sirtuin-3, mitochondrial (Homo sapiens) (UniProt Q9NTG7); test: Activation of human SIRT3 overexpressing in human CAL-62 cells assessed as increase in acK68-MnSOD deacetylation level at 50 uM incubated for 4 hrs by Western blot analysis assay; type: cell-based; conditions: filed as activator
T2 sequence (whole entry): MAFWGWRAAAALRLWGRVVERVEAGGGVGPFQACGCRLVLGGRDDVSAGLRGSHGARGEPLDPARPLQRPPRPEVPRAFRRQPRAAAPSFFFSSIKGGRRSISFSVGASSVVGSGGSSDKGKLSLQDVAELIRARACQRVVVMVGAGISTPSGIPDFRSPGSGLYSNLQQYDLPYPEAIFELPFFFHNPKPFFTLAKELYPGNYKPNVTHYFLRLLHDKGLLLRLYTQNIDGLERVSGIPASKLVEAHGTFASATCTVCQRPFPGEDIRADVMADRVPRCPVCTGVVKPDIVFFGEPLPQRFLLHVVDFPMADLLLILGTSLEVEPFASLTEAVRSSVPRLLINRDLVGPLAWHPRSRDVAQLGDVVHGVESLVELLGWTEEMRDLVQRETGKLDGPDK
Outline: (§4)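 CAL-62 or MDA-MB-231 cells treated 4 h at 50 μM. Lysed in Tris/NaCl/EDTA/Triton buffer with protease and phosphatase inhibitors. 15 or 50 μg protein resolved by SDS-PAGE, immunoblotted for acK68- or acK122-MnSOD and total MnSOD, ECL detection. Densitometric acetyl/total ratio. SIRT3 inhibitor 3-TYP (1 μM) used as control.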

[6] = system: MDA-MB-231; test: Downregulation of ZEB1 gene expression in human MDA-MB-231 cells at 50 uM incubated for 48 hrs by qRT-PCR analysis; type: functional, cell-based; outline: as §3
[7] = system: CAL-62; test: Anticancer activity against human CAL-62 cells assessed as reduction in cell viability at 50 uM incubated for 24 to 48 hrs under normoxia condition by trypan blue exclusion assay; type: functional, cell-based; conditions: time 24-48 hrs, TDE = time-dependent effect; outline: as §1
[8] = system: MDA-MB-231; test: Downregulation of SLUG gene expression in human MDA-MB-231 cells at 50 uM incubated for 48 hrs by qRT-PCR analysis; type: functional, cell-based; outline: as §3
[9] = target: T2, NAD-dependent protein deacetylase sirtuin-3, mitochondrial (Homo sapiens); test: Activation of N-terminal his-tagged human SIRT3 (114 to 380 residues) deacylation activity expressed in Escherichia coli at 10 uM using ACS2-acK642 as substrate in presence of NAD+ by NADH oxidation-coupled enzymatic assay; conditions: filed as activator
Outline: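 Coupled PncA/GDH deacylation assay following NADPH oxidation to NADP+. 1.5 μM sirtuin, 50 μM substrate peptide, 100 μM NAD+, compound at 10 μM, 5% final DMSO. Isoform-specific physiological substrates: p53-acK381 (SIRT1), […] (SIRT2), ACS2-acK642 (SIRT3), CPS1-succK537 (SIRT5). Sirtuins expressed in E. coli, Ni-NTA purified, tag cleaved, then size-exclusion chromatography.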

[10] = target: NAD-dependent protein deacylase sirtuin-5, mitochondrial (Homo sapiens) (UniProt Q9NXA8); test: Activation of N-terminal his-tagged human SIRT5 (34 to 302 residues) expressed in Escherichia coli at 10 uM using p53-acK381 as substrate in presence of NAD+ by NADH oxidation-coupled enzymatic assay
[11] = system: MDA-MB-231; test: Inhibition of clonogenicity in human MDA-MB-231 cells incubated for 48 hrs under hypoxia condition by crystal violet staining based assay; type: functional, cell-based; conditions: MDA-MB-231, 48 h; outline: as §2
[12] = target: T2, NAD-dependent protein deacetylase sirtuin-3, mitochondrial (Homo sapiens); test: Activation of human SIRT3 overexpressing in human CAL-62 cells assessed as increase in acK122-MnSOD deacetylation level at 50 uM incubated for 4 hrs by Western blot analysis assay; type: cell-based; conditions: filed as activator; outline: as §4
[13] = system: MDA-MB-231; test: Downregulation of EPAS-1 expression in human MDA-MB-231 cells at 50 uM incubated for 48 hrs under hypoxia condition by Western blot analysis; type: functional, cell-based
Outline: (§5)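 CAL-62 or MDA-MB-231 cells made hypoxic with 200 μM CoCl2 for 24 h, then treated with 50 μM compound for 48 h with CoCl2 retained. Lysates (15 or 50 μg protein) immunoblotted for HIF-1α, EPAS-1 or CA-IX with ACTB, ECL detection. 3-TYP (1 μM) as control.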

[14] = system: CAL-62; test: Downregulation of HIF1alpha expression in human CAL-62 cells at 50 uM incubated for 48 hrs under hypoxia condition by Western blot analysis; type: functional, cell-based; outline: as §5
[15] = system: HaCaT; test: Cytotoxicity against human HaCaT cells assessed as reduction in cell viability at 5 to 25 uM incubated for 24 to 48 hrs by trypan blue exclusion assay; type: toxicity, cell-based; conditions: dose lower 5 µM, time lower 24 hrs, dose upper 25 µM, time upper 48 hrs
Outline: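 HaCaT keratinocytes in DMEM with 10% FBS, treated at 5, 10 and 25 μM for 24 and 48 h. Viability and death scored by trypan blue hemocytometer counting. Three independent experiments.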

Sequence of NAD-dependent protein deacylase sirtuin-5, mitochondrial (Homo sapiens) (Q9NXA8 37-310 limits assumed): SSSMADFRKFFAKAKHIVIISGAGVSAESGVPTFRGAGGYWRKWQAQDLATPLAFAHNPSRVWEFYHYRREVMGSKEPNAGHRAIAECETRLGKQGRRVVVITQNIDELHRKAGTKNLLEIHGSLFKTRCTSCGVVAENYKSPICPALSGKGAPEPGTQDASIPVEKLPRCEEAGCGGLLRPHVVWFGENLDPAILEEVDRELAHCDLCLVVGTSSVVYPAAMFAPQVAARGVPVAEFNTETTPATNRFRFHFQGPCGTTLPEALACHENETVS

SMILES | Activity [1] | Activity [2] | IC50 [3] [µM] | Activity [4] | Activity [5] | Activity [6] | Activity [7] | Activity [8] | Activity [9] [%] | Activity [10] | IC50 [11] [µM] | Activity [12] | Activity [13] | Activity [14] | Activity [15]
CCOC(=O)C1=CN(C(=O)c2cc(OC)cc(OC)c2)C=C(C(=O)OCC)C1c1ccccc1 | inactive | Tde | 5.43 | Active | Active | Active | Tde | inactive | 149 | inactive | 3.19 | Active | Active | Active | –
CCOC(=O)C1=CN(C(=O)c2ccc(OC)c(OC)c2)C=C(C(=O)OCC)C1c1ccccc1 | inactive | Tde | – | Active | – | – | Tde | – | 158 | inactive | – | – | Active | – | Non-Toxic
